≈ marks a conversion by molar mass, not a printed value.
Legend:
Type in all cases: functional
[1] = system: Mycobacterium tuberculosis; assay: Antimycobacterial activity against Mycobacterium tuberculosis CNCTC My 331/88 after 14 days by micromethod; conditions: CNCTC My 331/88, 336 h
How it was run: (§1)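 MIC by micromethod in Šula semisynthetic medium. Compounds added as DMSO solutions at 1000, 500, 250, 125, 62, 32, 16, 8, 4 and 2 µmol/L. Incubated at 37 °C and read at 14 and 21 days. MIC taken as the lowest concentration that inhibited mycobacterial growth, expressed in µmol/L. INH run as standard. Strains from CNCTC.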

[2] = system: Mycobacterium tuberculosis; assay: Antimycobacterial activity against Mycobacterium tuberculosis CNCTC My 331/88 after 21 days by micromethod; conditions: CNCTC My 331/88, 504 h; how it was run: as §1
[3] = system: Mycobacterium kansasii; assay: Antimycobacterial activity against Mycobacterium kansasii CNCTC My 235/80 after 7 days by micromethod; conditions: CNCTC My 235/80, 168 h
How it was run: (§2)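 Micromethod MIC in Šula semisynthetic medium, with compounds added as DMSO solutions at 1000, 500, 250, 125, 62, 32, 16, 8, 4 and 2 µmol/L. Cultures were incubated at 37 °C, and M. kansasii was read at 7, 14 and 21 days. MIC is the lowest concentration at which mycobacterial growth was inhibited. INH served as standard. Strain 6509/96 was a clinical isolate.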

[4] = system: Mycobacterium kansasii; assay: Antimycobacterial activity against Mycobacterium kansasii CNCTC My 235/80 after 14 days by micromethod; conditions: CNCTC My 235/80, 336 h; how it was run: as §2
[5] = system: Mycobacterium kansasii; assay: Antimycobacterial activity against Mycobacterium kansasii CNCTC My 235/80 after 21 days by micromethod; conditions: CNCTC My 235/80, 504 h; how it was run: as §2
[6] = system: Mycobacterium kansasii; assay: Antimycobacterial activity against Mycobacterium kansasii 6509/96 after 7 days by micromethod; conditions: 6509/96, 168 h; how it was run: as §2
[7] = system: Mycobacterium kansasii; assay: Antimycobacterial activity against Mycobacterium kansasii 6509/96 after 14 days by micromethod; conditions: 6509/96, 336 h; how it was run: as §2
[8] = system: Mycobacterium kansasii; assay: Antimycobacterial activity against Mycobacterium kansasii 6509/96 after 21 days by micromethod; conditions: 6509/96, 504 h; how it was run: as §2
[9] = system: Mycobacterium avium; assay: Antimycobacterial activity against Mycobacterium avium CNCTC My 330/88 after 14 days by micromethod; conditions: CNCTC My 330/88, 336 h; how it was run: as §1
[10] = system: Mycobacterium avium; assay: Antimycobacterial activity against Mycobacterium avium CNCTC My 330/88 after 21 days by micromethod; conditions: CNCTC My 330/88, 504 h; how it was run: as §1
[11] = system: K562; assay: Growth inhibition of human K562 cells
How it was run: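 K-562 suspension cultures in microplates were exposed to 10 concentrations of compound. Each well was diluted 1:50 in CASYTON and counted with a CASY 1 electronic cell analyzer (150 µm aperture), using the mean of three successive 0.4 mL counts. GI50 is the point where the concentration-response curve of cell counts/mL relative to control crosses the 50% line.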

[12] = system: L929; assay: Growth inhibition of mouse L929 cells
How it was run: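 Antiproliferative assay on adherent L-929 monolayers exposed to 10 concentrations of compound. Cells were fixed with glutaraldehyde, stained with 0.05% methylene blue for 15 min, washed, and the dye eluted with 0.33 N HCl. OD was read at 630 nm, and GI50 is the concentration giving 50% growth inhibition.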

[13] = system: HeLa; assay: Cytotoxicity against human HeLa cells
How it was run: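 Adherent HeLa monolayers were incubated with 10 concentrations of compound, then glutaraldehyde-fixed and stained with 0.05% methylene blue for 15 min. After gentle washing, the stain was eluted with 0.33 N HCl and absorbance read at 630 nm. CC50 is the concentration causing 50% cytotoxic (lytic) effect.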

Row | SMILES | MIC [1] | MIC [2] | MIC [3] | MIC [4] | MIC [5] | MIC [6] | MIC [7] | MIC [8] | MIC [9] | MIC [10] | GI50 [11] | GI50 [12] | CC50 [13]
1 | NC(=S)c1cccc(CSc2nc3ccccc3o2)c1 | 8 µM (≈ 2.4 µg/mL) | 16 µM (≈ 4.81 µg/mL) | 8 µM (≈ 2.4 µg/mL) | 32 µM (≈ 9.61 µg/mL) | 32 µM (≈ 9.61 µg/mL) | 8 µM (≈ 2.4 µg/mL) | 32 µM (≈ 9.61 µg/mL) | 32 µM (≈ 9.61 µg/mL) | 62 µM (≈ 18.6 µg/mL) | 62 µM (≈ 18.6 µg/mL) | 5.5 µg/mL (≈ 18.3 µM) | 17.3 µg/mL (≈ 57.6 µM) | 21.6 µg/mL (≈ 71.9 µM)
2 | O=[N+]([O-])c1cccc(F)c1CSc1nc2ccccc2o1 | > 62 µM | > 62 µM | > 32 µM | > 32 µM | > 32 µM | 32 µM (≈ 9.74 µg/mL) | > 32 µM | > 62 µM | 62 µM (≈ 18.9 µg/mL) | 125 µM (≈ 38 µg/mL) | – | – | –
3 | O=[N+]([O-])c1ccc(CSc2nc3ccccc3o2)cc1 | > 62 µM | > 125 µM | 32 µM (≈ 9.16 µg/mL) | 32 µM (≈ 9.16 µg/mL) | > 62 µM | 32 µM (≈ 9.16 µg/mL) | 32 µM (≈ 9.16 µg/mL) | > 32 µM | > 32 µM | > 62 µM | – | – | –
4 | Sc1nc2ccccc2o1 | 500 µM (≈ 75.6 µg/mL) | 500 µM (≈ 75.6 µg/mL) | 500 µM (≈ 75.6 µg/mL) | 1000 µM (≈ 151 µg/mL) | 1000 µM (≈ 151 µg/mL) | 250 µM (≈ 37.8 µg/mL) | 500 µM (≈ 75.6 µg/mL) | 1000 µM (≈ 151 µg/mL) | 250 µM (≈ 37.8 µg/mL) | 500 µM (≈ 75.6 µg/mL) | – | – | –
5 | Fc1cccc(Cl)c1CSc1nc2ccccc2o1 | 62 µM (≈ 18.2 µg/mL) | 125 µM (≈ 36.7 µg/mL) | 32 µM (≈ 9.4 µg/mL) | 32 µM (≈ 9.4 µg/mL) | 62 µM (≈ 18.2 µg/mL) | 32 µM (≈ 9.4 µg/mL) | 32 µM (≈ 9.4 µg/mL) | 62 µM (≈ 18.2 µg/mL) | 62 µM (≈ 18.2 µg/mL) | 62 µM (≈ 18.2 µg/mL) | – | – | –
6 | COc1cccc(CSc2nc3ccccc3o2)c1 | 125 µM (≈ 33.9 µg/mL) | 250 µM (≈ 67.8 µg/mL) | 32 µM (≈ 8.68 µg/mL) | 32 µM (≈ 8.68 µg/mL) | 62 µM (≈ 16.8 µg/mL) | 32 µM (≈ 8.68 µg/mL) | 32 µM (≈ 8.68 µg/mL) | 62 µM (≈ 16.8 µg/mL) | 32 µM (≈ 8.68 µg/mL) | 32 µM (≈ 8.68 µg/mL) | – | – | –
7 | Cc1cccc(CSc2nc3ccccc3o2)c1 | 250 µM (≈ 63.8 µg/mL) | 500 µM (≈ 128 µg/mL) | 125 µM (≈ 31.9 µg/mL) | 125 µM (≈ 31.9 µg/mL) | 500 µM (≈ 128 µg/mL) | 125 µM (≈ 31.9 µg/mL) | 125 µM (≈ 31.9 µg/mL) | 250 µM (≈ 63.8 µg/mL) | 62 µM (≈ 15.8 µg/mL) | 125 µM (≈ 31.9 µg/mL) | – | – | –
8 | FC(F)(F)c1cccc(CSc2nc3ccccc3o2)c1 | 62 µM (≈ 19.2 µg/mL) | 125 µM (≈ 38.7 µg/mL) | 32 µM (≈ 9.9 µg/mL) | 32 µM (≈ 9.9 µg/mL) | 62 µM (≈ 19.2 µg/mL) | 32 µM (≈ 9.9 µg/mL) | 32 µM (≈ 9.9 µg/mL) | 62 µM (≈ 19.2 µg/mL) | 32 µM (≈ 9.9 µg/mL) | 32 µM (≈ 9.9 µg/mL) | – | – | –
9 | FC(F)(F)c1ccc(CSc2nc3ccccc3o2)cc1 | 125 µM (≈ 38.7 µg/mL) | 125 µM (≈ 38.7 µg/mL) | 32 µM (≈ 9.9 µg/mL) | 62 µM (≈ 19.2 µg/mL) | 125 µM (≈ 38.7 µg/mL) | 16 µM (≈ 4.95 µg/mL) | 32 µM (≈ 9.9 µg/mL) | 62 µM (≈ 19.2 µg/mL) | 62 µM (≈ 19.2 µg/mL) | 62 µM (≈ 19.2 µg/mL) | – | – | –
10 | Clc1cccc(CSc2nc3ccccc3o2)c1 | 62 µM (≈ 17.1 µg/mL) | 125 µM (≈ 34.5 µg/mL) | 32 µM (≈ 8.82 µg/mL) | 32 µM (≈ 8.82 µg/mL) | 62 µM (≈ 17.1 µg/mL) | 32 µM (≈ 8.82 µg/mL) | 32 µM (≈ 8.82 µg/mL) | 62 µM (≈ 17.1 µg/mL) | 32 µM (≈ 8.82 µg/mL) | 32 µM (≈ 8.82 µg/mL) | – | – | –
11 | Cc1ccc(CSc2nc3ccccc3o2)cc1 | > 500 µM | > 500 µM | 62 µM (≈ 15.8 µg/mL) | 62 µM (≈ 15.8 µg/mL) | 125 µM (≈ 31.9 µg/mL) | 62 µM (≈ 15.8 µg/mL) | 62 µM (≈ 15.8 µg/mL) | 125 µM (≈ 31.9 µg/mL) | 32 µM (≈ 8.17 µg/mL) | 62 µM (≈ 15.8 µg/mL) | – | – | –
12 | N#Cc1cccc(CSc2nc3ccccc3o2)c1 | 125 µM (≈ 33.3 µg/mL) | 125 µM (≈ 33.3 µg/mL) | 32 µM (≈ 8.52 µg/mL) | 62 µM (≈ 16.5 µg/mL) | 125 µM (≈ 33.3 µg/mL) | 32 µM (≈ 8.52 µg/mL) | 62 µM (≈ 16.5 µg/mL) | 62 µM (≈ 16.5 µg/mL) | 62 µM (≈ 16.5 µg/mL) | 62 µM (≈ 16.5 µg/mL) | – | – | –
13 | Brc1ccc(CSc2nc3ccccc3o2)cc1 | > 62 µM | > 125 µM | 32 µM (≈ 10.2 µg/mL) | 62 µM (≈ 19.9 µg/mL) | > 62 µM | 32 µM (≈ 10.2 µg/mL) | 62 µM (≈ 19.9 µg/mL) | 125 µM (≈ 40 µg/mL) | 32 µM (≈ 10.2 µg/mL) | 62 µM (≈ 19.9 µg/mL) | – | – | –
14 | N#Cc1ccc(CSc2nc3ccccc3o2)cc1 | > 62 µM | > 62 µM | 32 µM (≈ 8.52 µg/mL) | 32 µM (≈ 8.52 µg/mL) | > 32 µM | 16 µM (≈ 4.26 µg/mL) | 32 µM (≈ 8.52 µg/mL) | > 32 µM | 62 µM (≈ 16.5 µg/mL) | 62 µM (≈ 16.5 µg/mL) | – | – | –

Reference: ChEMBL document CHEMBL1137696, “Preparation and in vitro evaluation of benzylsulfanyl benzoxazole derivatives as potential antituberculosis agents” (2009)
